Experimental data of several laboratories.
Compare with care: the assays were run in different laboratories.
Target: Macrophage-stimulating protein receptor (MST1R, Homo sapiens, UniProt Q04912)

Structure (SMILES)	test	setting	remaining binding [%]
C[C@@]1(Cc2ccc(C#N)cc2)C(=O)N(c2cc(Cl)cc(Cl)c2)c2ncc(C(=O)NC3(c4nc(C5CCC5)no4)CC3)n21	cell-free assay, competition with immobilised ligand	1 µM	100
N[C@H]1CCN(c2nccc(-c3cnn4ncccc34)n2)C1	binding	1 µM	82
FC(F)(F)Oc1cccc(-c2cnc3ccc(-c4ccncc4)nn23)c1	cell-free assay, competition with immobilised ligand	5 µM	79
c1ccc(N2CCN(Cc3nc4ccccc4[nH]3)CC2)nc1	cell-free assay, competition with immobilised ligand	1 µM	100
CN(C)c1nccc(-c2cnn3ncccc23)n1	binding	1 µM	100
C=CC(=O)N1CCC(C(=O)NCC(=O)N2CCN(c3nc(-c4cnc(N)nc4C(F)F)nc(N4CCOCC4)n3)CC2)CC1	binding, competition with immobilised ligand	1 µM	100
CNC(=O)c1ccc(Nc2ncc(C(F)(F)F)c(NCc3nccnc3N(C)S(C)(=O)=O)n2)cc1	cell-free assay, competition with immobilised ligand	0.1 µM	100
CN(C)c1nccc(-c2cnc3ncccn23)n1	binding	1 µM	98
O=C(NCCCN1CCOCC1)c1ccc(Nc2ncc(Cl)c(-c3ccc(Cl)s3)n2)cc1	binding, competition with immobilised ligand	1 µM	67
COc1ccnn2ncc(-c3ccnc(N(C)C)n3)c12	binding	1 µM	100
O=C(c1ccc(Nc2nccc(-c3cc4ccccc4s3)n2)cc1)N1CCC(N2CCCC2)CC1	binding, competition with immobilised ligand	1 µM	88
CO[C@@H](C)c1c(Nc2ccc([C@@H](N(C)C(=O)C3CCS(=O)(=O)CC3)C(F)(F)F)cc2)cnc2cc(Cl)nn12	cell-free assay, competition with immobilised ligand	1 µM	100
Nc1ncc2c(n1)-c1c([nH]c3ccc(C#CC4CC4)cc13)CCCC2	binding, competition with immobilised ligand	1 µM	100
CCN1CCN(Cc2ccc(C(=O)Nc3ccc(C)c(Oc4ccc5c(c4)CC(=O)N5)c3)cc2C(F)(F)F)CC1	binding, competition with immobilised ligand	1 µM	88
C[C@H]1CCN(c2nccc(-c3cnn4ncccc34)n2)C1	binding	1 µM	93
COc1cnc(Nc2cccc(S(N)(=O)=O)c2)nc1N1CCN(c2ccccc2)C(=O)C1	binding, competition with immobilised ligand	1 µM	100
F[C@@H]1CCN(c2nccc(-c3cnn4ncccc34)n2)C1	binding	1 µM	100
Cc1nc(N2CC[C@@H](O)C2)ncc1-c1cc(C(F)(F)F)cc2[nH]ncc12	cell-free assay, competition with immobilised ligand	1 µM	100
O=C(c1ccc(Nc2ncc(Cl)c(-c3ccc(Cl)s3)n2)cc1)N1CCC(N2CCCC2)CC1	binding, competition with immobilised ligand	1 µM	43
NS(=O)(=O)c1cc(NC(=O)Cc2ccccc2)ccc1Oc1cccc(Cl)c1	cell-free assay, competition with immobilised ligand	1 µM	97
O=C(NCC1CCOCC1)c1n[nH]cc1NC(=O)c1c(F)cccc1F	binding, competition with immobilised ligand	1 µM	100
